Assay outcomes as filed in PubChem BioAssay.
Sampled rows, rich in hits. Any-hit rate of the full collection: about 4.6%.
TAAR1 ag – agonists of human TAAR1. actives 0.99% (n = 360,000). activation, % at 3 µM. CHO RD-HGA16 TAAR1, Fluo-8 calcium fluorescence; vehicle wells 0%, saturating PEA agonist 100%. Q96RJ0;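 active = activation above the mean activation of all test compounds in the run plus 3 SD, cut at about 38% in these data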
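Test system: RD-HGA16 (CHO) cells co-expressing Gα16 and hTAAR1; dosing: one-point dosing at 3 µM (nominal); timing: 17-24 h seeding, 75 min 37 °C dye, 30 min RT; signal: kinetic Fluo-8 calcium fluorescence; read-out basis: % activation relative to PEA EC100 response; controls: DMSO and PEA EC100; replicates: n 1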
GPR7 antagonist – antagonists of human GPR7 (neuropeptides B/W receptor 1); P48145; GPR7-expressing cells, fluorescence antagonist assay; inhibition, % at 4.4 µM; actives 1.1% (n = 290,000); AID 1861; in the data active = inhibition above about 16%, passing the limit was not always enough;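 note: cells stimulated with the agonist NPW; 0% = agonist with vehicle and 100% = vehicle without agonist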
Target sequence (P48145 whole entry, looked up): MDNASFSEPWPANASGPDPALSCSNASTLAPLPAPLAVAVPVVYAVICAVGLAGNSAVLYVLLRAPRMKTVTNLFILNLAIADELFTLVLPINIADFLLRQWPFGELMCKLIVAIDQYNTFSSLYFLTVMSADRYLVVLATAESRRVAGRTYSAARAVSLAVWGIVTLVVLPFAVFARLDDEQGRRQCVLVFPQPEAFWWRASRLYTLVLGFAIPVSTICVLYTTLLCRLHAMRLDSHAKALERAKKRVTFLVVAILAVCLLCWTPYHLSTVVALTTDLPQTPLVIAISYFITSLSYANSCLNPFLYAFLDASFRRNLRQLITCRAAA
TAAR1 antagonist – antagonists of human TAAR1. inhibition, % at 3 µM. Q96RJ0. CHO RD-HGA16 TAAR1, Fluo-8 calcium fluorescence, antagonist. actives 1.5% (n = 360,000);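 active = inhibition above a per-plate cutoff, the mean inhibition of test compounds on that plate plus 3 SD, cut at about 49% in these data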;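 note: 0% = DMSO plus EC80 beta-PEA response and 100% = DMSO alone without agonist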
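Material: RD-HGA16 CHO cells with stable hTAAR1 and Gα16; Dosing: single nominal final test compound concentration of 3 µM; Schedule: seeding 17-24 h prior, 75-min 37 °C, 30-min RT dye loading; Detection: kinetic Fluo-8 calcium fluorescence measurement; Measure: % inhibition from peak post-agonist over basal fluorescence ratio; Benchmarks: vehicle and agonist controls.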
OX1R antag-1 – antagonists of human orexin 1 receptor; CHO/OX1R cells, Fluo-8 calcium fluorescence, orexin A; inhibition, % at 5 µM; actives 0.43% (n = 330,000);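 active = inhibition above its plate's threshold, mean inhibition of all tested compounds on the plate plus 3 SD, cut at about 37% in these data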;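 note: 0% = orexin A challenge wells and 100% = SB-334867-A antagonist wells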
Target sequence (O43613 whole entry, looked up): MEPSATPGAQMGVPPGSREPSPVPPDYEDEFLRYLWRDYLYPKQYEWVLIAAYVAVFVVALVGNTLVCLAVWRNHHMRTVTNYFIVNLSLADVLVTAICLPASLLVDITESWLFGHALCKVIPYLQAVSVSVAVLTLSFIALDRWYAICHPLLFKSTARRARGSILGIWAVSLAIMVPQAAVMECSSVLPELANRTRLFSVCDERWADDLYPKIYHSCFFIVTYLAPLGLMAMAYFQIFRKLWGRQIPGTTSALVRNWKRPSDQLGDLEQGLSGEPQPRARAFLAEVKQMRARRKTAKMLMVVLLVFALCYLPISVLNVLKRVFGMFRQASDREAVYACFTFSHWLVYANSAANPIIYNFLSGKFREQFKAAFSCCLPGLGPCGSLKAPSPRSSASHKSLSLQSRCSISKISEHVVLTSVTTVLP
OX1R antag-2 – blocks the human orexin 1 receptor; actives 1.8% (n = 330,000); inhibition, % at 6.6 µM; OX1R-expressing cells, FRET antagonist read-out; in the data active = inhibition mostly above about 38%, no sharp cut-off; inactive = mostly below about 40%;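 note: 0% = agonist challenge alone and 100% = reference antagonist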
CHO parental Ca – counter-screen for OX1R antagonists: effect in parental CHO cells | inhibition, % at 5.6 µM | parental CHO-K1, ATP-induced calcium, Fluo-8 fluorescence | AID 463079 | actives 0.63% (n = 330,000);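 active = inhibition above that plate's mean sample inhibition plus 3 SD, cut at about 26% in these data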;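 note: 0% = ATP-challenged DMSO wells and 100% = DMSO wells without ATP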
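Material: parental CHO cells / Compound: single nominal dose of 5.6 µM per compound / Signal: Fluo-8 fluorescence / Replicates: singlicate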
TAAR1 ag confirm – confirmation of human TAAR1 agonists | shares compounds with TAAR1 ag | CHO RD-HGA16 TAAR1, Fluo-8 calcium fluorescence; scaled: DMSO 0%, maximal phenethylamine 100% | activation, % at 3 µM | actives 82% (n = 2,400);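 active = activation above a cutoff set at the run's mean compound activation plus 3 SD, cut at about 39% in these data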
Ga16 nonsel ag – nonselective agonism, TAAR1 counter-screen. AID 651787. CHO-Ga16 parental, Fluo-8 calcium fluorescence; normalized to maximal ATP response, DMSO zero. actives 50% (n = 2,400). activation, % at 3 µM. shares compounds with TAAR1 ag;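 active = activation above the run cutoff, the mean activation over all tested wells plus 3 SD, cut at about 12% in these data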;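 note: 0% = DMSO wells and 100% = maximal ATP response on the peak over basal ratio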
TAAR1 desensitize – human TAAR1 agonist that also desensitizes the receptor; shares compounds with TAAR1 ag; CHO RD-HGA16 hTAAR1, Fluo-8 calcium, beta-PEA response inhibition; inhibition, % at 3 µM; actives 46% (n = 2,400); AID 651951;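 active = inhibition above the run cutoff, the mean inhibition of all test compounds plus 3 SD, cut at about 49% in these data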;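 note: beta-PEA stimulus applied at its EC80; loss of beta-PEA calcium signal after compound pretreatment read as receptor desensitization; 0% = DMSO with beta-PEA at EC80 and 100% = DMSO alone without agonist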
Ga16 antag count – nonselective Ga16 antagonist in TAAR1 agonist counter-screen | shares compounds with TAAR1 ag | CHO-Ga16 ATP-induced calcium, Fluo-8 fluorescence | inhibition, % at 3 µM | actives 39% (n = 2,400) | AID 651952;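 active = inhibition above the plate's mean compound inhibition plus 3 SD, computed per plate, cut at about 22% in these data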;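 note: 0% = EC80 ATP with DMSO and 100% = DMSO wells without ATP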
The depositor's hits bear a star; nt = no result shown.

SMILES	TAAR1 ag	GPR7 antagonist	TAAR1 antagonist	OX1R antag-1	OX1R antag-2	CHO parental Ca	TAAR1 ag confirm	Ga16 nonsel ag	TAAR1 desensitize	Ga16 antag count
COc1ccccc1CNC(=O)COC(=O)/C=C/c1ccc2ccccc2n1	36	nt	25	-7	18	-23	nt	nt	nt	nt
COc1ccc(Cl)cc1N(CC(=O)NC1CC1)S(=O)(=O)c1ccc(C)c([N+](=O)[O-])c1	10	0	16	-25	17	8	nt	nt	nt	nt
Cc1ccc(SCC(=O)Nc2ccc(N3CCN(C)CC3)c(F)c2)cc1	49*	10	21	-12	11	-11	69*	4	39	8
Cc1cc(C)n(-c2nc3ccccc3nc2NCCc2ccccc2)n1	61*	-12	-8	-10	8	-12	36	1	3	3
O=C(NCc1cccc(Cl)c1)c1ccc(CS(=O)Cc2ccccc2Cl)o1 (centres undefined)	8	0	18	-28	2	-22	nt	nt	nt	nt
O=C(CCCN1C(=O)C(c2ccccc2)Oc2cccnc21)NCCc1ccc(Cl)cc1 (centres undefined)	-1	5	5	0	15	-17	nt	nt	nt	nt
COc1ccc(-c2csc(NC(=O)c3cc(C)on3)c2C#N)cc1OC	46*	-19	29	-4	15	-13	14	7	13	17
O=C1NC2(CCCCC2)C(=O)N1Cc1cccc(C(F)(F)F)c1	71*	0	-19	-20	14	-1	3	0	-7	9
Cc1ccc(NS(=O)(=O)c2cc(Br)cnc2N)cc1C	-1	-15	-7	-17	19	-11	nt	nt	nt	nt
Cc1cc(C2=NNC(=NCCc3ccccc3)SC2)c(C)n1-c1c(C)n(C)n(-c2ccccc2)c1=O	70*	5	21	-26	0	-3	93*	2	62*	2
O=C(NC1CCCCC1)N1CCN(c2ccccc2Cl)CC1	1	-4	3	-9	4	1	nt	nt	nt	nt
O=C(O)C1CCCCC1C(=O)NCCCc1ccccc1 (centres undefined)	68*	-19	0	-16	10	-14	50*	0	-3	-3
Nc1ccccc1SSc1ccccc1N	46*	-2	16	7	16	-1	34	11	3	7
CCN(CC)C(=O)C1(P(=O)(c2ccccc2)c2ccccc2)CCC1	13	-11	5	-14	20	-14	nt	nt	nt	nt
C=CC1(C)CN(Cc2ccco2)S(=O)(=O)c2c(F)cccc2O1 (centres undefined)	-2	nt	-4	nt	nt	nt	nt	nt	nt	nt
O=c1c2ccccc2nnn1CSc1ccccc1F	60*	-4	45	-17	17	-10	6	2	3	12
O=C(Nc1ccc(Cl)c([N+](=O)[O-])c1)c1ccc(NCCCN2CCOCC2)c([N+](=O)[O-])c1	75*	-7	91*	1	24	42*	77*	28*	99*	35*
O=C(CSc1nnc2ccc(-c3ccccn3)nn12)NCC1CCCO1 (centres undefined)	-1	-14	-27	-17	23	-2	nt	nt	nt	nt
CCN(CC)C(=O)Oc1nnc(SC(C)C)n1-c1ccc(Cl)cc1	0	-6	5	-15	5	-15	nt	nt	nt	nt
CC(=O)Nc1cccc(NC(=O)C(=O)NCC(c2ccco2)N2CCc3ccccc3C2)c1 (centres undefined)	57*	nt	1	-29	9	-5	63*	10	54*	31*
CCc1sc(C(=O)Nc2cccnc2)cc1Br	65*	-12	22	-11	37	-19	48*	33*	16	11
O=C1NC(CCc2ccccc2)C(=O)N1CCOc1cccc(Br)c1 (centres undefined)	59*	-5	-14	-19	16	-22	8	3	2	17
O=C(C1CCCO1)N1CCN(C(=S)Nc2ccc(Cl)c(Cl)c2)CC1 (centres undefined)	2	0	9	-9	8	2	nt	nt	nt	nt
COc1ccc(C(=O)/C=C2/C(=O)Nc3ccccc32)c(OC)c1	13	15	19	2	11	7	nt	nt	nt	nt
O=C(/C=C/c1ccccc1)C1C(=O)c2ccccc2C1=O	-3	-19	1	-40	26	-26	nt	nt	nt	nt
SMILES	TAAR1 ag	GPR7 antagonist	TAAR1 antagonist	OX1R antag-1	OX1R antag-2	CHO parental Ca	TAAR1 ag confirm	Ga16 nonsel ag	TAAR1 desensitize	Ga16 antag count
CC1=C(C)CS(=O)N(S(=O)(=O)c2ccccc2)C1 (centres undefined)	73*	3	9	-8	19	-13	68*	33*	23	21
CC(c1ccccc1)n1c(-c2ccc(C(C)(C)C)cc2)n[nH]c1=S (centres undefined)	nt	-30	nt	-40	12	-22	nt	nt	nt	nt
Cc1ccc(-c2cc(C(F)F)n3ncc(C(=O)N4CCN5CCCC5C4)c3n2)cc1 (centres undefined)	-2	-15	-6	-32	28	-28	nt	nt	nt	nt
COc1ccc(S(=O)(=O)n2nc(OC(C)=O)cc2N)cc1	10	-11	12	-5	32	12	nt	nt	nt	nt
Cn1c(NCc2ccccc2F)nc2cc(-c3cccc(Cl)c3)sc2c1=O	1	nt	-8	nt	nt	nt	nt	nt	nt	nt
O=C(Nc1cc(F)c(Br)cc1F)c1ccc(Cl)cc1	91*	-16	70*	-19	12	-2	1	8	0	11
CC(C)CC(NC(=O)CC12CC3CC(CC(C3)C1)C2)C(=O)NC1=NCCS1 (centres undefined)	9	-3	14	-21	19	-37	nt	nt	nt	nt
CCN(CC)C(=O)Oc1nnc(SC(C)C)n1-c1ccc(Cl)c(Cl)c1	45*	-13	5	-38	8	-21	21	14*	2	2
O=C(Cc1n[nH]c(=O)[nH]c1=O)N/N=C/c1ccccc1O	nt	-3	nt	-9	15	-1	nt	3	nt	14
CCCCCc1c(-c2ccc(Br)cc2)ncn1CCc1ccccc1OC	71*	nt	27	nt	nt	nt	74*	7	48	25*
COC(=O)c1ccc(-c2ccc(CNCC(O)c3ccccc3)o2)cc1 (centres undefined)	39*	-4	2	-17	12	-17	26	5	14	5
Cc1nc(NCCc2ccccc2)c2nnn(Cc3ccccc3Cl)c2n1	86*	1	79*	-5	-7	-8	91*	8	85*	8
COc1ccc(/C=C2/SC(=O)N(CCC(=O)Nc3ccc(C)cc3)C2=O)cc1OC	-2	-6	-14	-2	8	-12	nt	nt	nt	nt
